Assay [1] has as its target T1, 5-hydroxytryptamine receptor 6 (Homo sapiens, UniProt P50406). Description: Displacement of [3H]LSD from human 5HT6 receptor expressed in HEK293 cells at 100 nM. It is filed as cell-based.
Assay [2] deals with T1, 5-hydroxytryptamine receptor 6. Put plainly: Displacement of [3H]LSD from human 5HT6 receptor expressed in HEK293 cells. It is filed as cell-based. The essentials: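 Commercial HEK-293 membranes with human 5-HT6 diluted 1:40 in 50 mM Tris-HCl, 10 mM MgCl2, 0.5 mM EDTA, pH 7.4. Incubated with 2.7 nM [3H]-LSD and 22.9 µg protein for 60 min at 37 °C, then filtered on PEI-treated glass fibre. Nonspecific binding defined with 100 µM serotonin. Triplicate points; IC50 from a regression line, converted to Ki by Cheng-Prusoff.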
(Displacement assays read how much labelled ligand stays bound in the presence of the test substance.)

Assay [3] shares this target. Description: Antagonist activity at human 5HT6 receptor expressed in HEK293 cells assessed as inhibition of 5-HT-stimulated cAMP accumulation by HTRF assay relative to untreated control. Format: functional, cell-based. The essentials: (§1)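 HEK-293F cells stably expressing human 5-HT6, serum-starved overnight, 20,000 cells/well in Ham's F12 with 1 mM IBMX and 20 µM pargyline. Compound or DMSO vehicle (final DMSO ≤2%) added for 30 min at 37 °C, with 5-HT present in antagonist mode. HTRF cAMP detection with cryptate and XL-665, 1 h at room temperature, read at 665/620 nm.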
For orientation: Cyclic AMP is a second messenger, typically raised through Gs and lowered through Gi signalling.

Assay [4] has the same target. Description: Antagonist activity at human 5HT6 receptor expressed in HEK293 cells assessed as inhibition of 5-HT-stimulated cAMP accumulation by HTRF assay. Format: functional, cell-based. In outline:
as §1

Assay [5] concerns the target T2, Alpha-2A adrenergic receptor (Homo sapiens, UniProt P08913).
T2 sequence (P08913 whole entry): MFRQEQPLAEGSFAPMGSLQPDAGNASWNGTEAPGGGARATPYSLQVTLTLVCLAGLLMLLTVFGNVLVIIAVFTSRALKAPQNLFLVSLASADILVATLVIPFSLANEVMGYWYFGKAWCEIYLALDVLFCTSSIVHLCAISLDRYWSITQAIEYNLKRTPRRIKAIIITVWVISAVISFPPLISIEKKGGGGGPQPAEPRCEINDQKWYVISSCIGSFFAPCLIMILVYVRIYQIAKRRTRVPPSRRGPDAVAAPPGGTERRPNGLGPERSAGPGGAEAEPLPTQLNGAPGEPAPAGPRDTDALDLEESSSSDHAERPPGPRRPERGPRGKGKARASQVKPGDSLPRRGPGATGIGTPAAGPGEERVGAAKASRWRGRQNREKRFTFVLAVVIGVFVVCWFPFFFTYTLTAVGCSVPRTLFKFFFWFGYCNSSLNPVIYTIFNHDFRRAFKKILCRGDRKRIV
Put plainly: Inhibition of human alpha-2a adrenergic receptor.

In assay [6] the target is T3, 5-hydroxytryptamine receptor 1A (Homo sapiens, UniProt P08908).
T3 sequence (P08908 whole entry): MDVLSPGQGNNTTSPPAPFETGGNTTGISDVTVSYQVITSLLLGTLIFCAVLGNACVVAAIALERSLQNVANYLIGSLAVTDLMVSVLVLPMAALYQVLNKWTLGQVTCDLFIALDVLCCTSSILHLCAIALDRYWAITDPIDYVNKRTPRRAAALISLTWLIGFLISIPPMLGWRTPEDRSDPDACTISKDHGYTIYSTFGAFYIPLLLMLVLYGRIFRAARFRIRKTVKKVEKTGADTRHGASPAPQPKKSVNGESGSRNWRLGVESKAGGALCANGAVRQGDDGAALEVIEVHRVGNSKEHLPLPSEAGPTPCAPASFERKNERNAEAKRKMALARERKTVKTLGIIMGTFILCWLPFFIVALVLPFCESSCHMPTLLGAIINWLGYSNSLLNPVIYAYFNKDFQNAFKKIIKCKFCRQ
Put plainly: Inhibition of human 5HT1A receptor.

Assay [7] has as its target T4, 5-hydroxytryptamine receptor 2C (Homo sapiens, UniProt P28335).
T4 sequence (P28335 whole entry): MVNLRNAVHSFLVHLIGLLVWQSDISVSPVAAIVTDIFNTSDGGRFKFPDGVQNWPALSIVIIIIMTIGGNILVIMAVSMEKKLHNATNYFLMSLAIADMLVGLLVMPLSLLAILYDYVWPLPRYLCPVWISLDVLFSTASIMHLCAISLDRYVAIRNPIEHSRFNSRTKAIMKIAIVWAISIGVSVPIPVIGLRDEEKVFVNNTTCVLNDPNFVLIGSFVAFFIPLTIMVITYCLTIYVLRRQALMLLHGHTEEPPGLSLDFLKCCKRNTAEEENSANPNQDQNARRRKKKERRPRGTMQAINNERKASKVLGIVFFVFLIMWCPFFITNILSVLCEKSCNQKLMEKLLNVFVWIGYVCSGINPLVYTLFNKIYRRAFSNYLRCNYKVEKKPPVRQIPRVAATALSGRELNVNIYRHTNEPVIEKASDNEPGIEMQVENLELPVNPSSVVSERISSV
Description: Inhibition of human 5HT2C receptor.

The target of assay [8] is Sodium-dependent serotonin transporter (Homo sapiens, UniProt P31645). Description: Inhibition of human SERT.
Assay [9] has as its target T1, 5-hydroxytryptamine receptor 6. Description: Binding affinity to 5HT6 receptor.
Assay [10] shares this target. Put plainly: Antagonist activity at 5HT6 receptor. It is filed as functional.
Assay [11] has the same target. Put plainly: Agonist activity at 5HT6 receptor. Format: functional. In outline: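 HEK-293F cells stably expressing human 5-HT6, kept overnight in serum-free medium, then 20,000 cells/well in Ham's F12 with 1 mM IBMX and pargyline. Compound (DMSO at most 2% final) added for 30 min at 37 °C without 5-HT. cAMP measured by HTRF (cryptate plus XL-665), 1 h at room temperature, 665/620 nm ratio read.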

Assay [12] shares this target. Put plainly: Agonist activity at human 5HT6 receptor expressed in HEK293 cells assessed as stimulation of cAMP accumulation by HTRF assay relative to control. It is filed as functional, cell-based. The essentials:
as §1

The target in assay [13] is T5, Adrenergic receptor alpha-1 (Rattus norvegicus, UniProt P15823+P23944+P43140).
T5 sequence (P15823 whole entry): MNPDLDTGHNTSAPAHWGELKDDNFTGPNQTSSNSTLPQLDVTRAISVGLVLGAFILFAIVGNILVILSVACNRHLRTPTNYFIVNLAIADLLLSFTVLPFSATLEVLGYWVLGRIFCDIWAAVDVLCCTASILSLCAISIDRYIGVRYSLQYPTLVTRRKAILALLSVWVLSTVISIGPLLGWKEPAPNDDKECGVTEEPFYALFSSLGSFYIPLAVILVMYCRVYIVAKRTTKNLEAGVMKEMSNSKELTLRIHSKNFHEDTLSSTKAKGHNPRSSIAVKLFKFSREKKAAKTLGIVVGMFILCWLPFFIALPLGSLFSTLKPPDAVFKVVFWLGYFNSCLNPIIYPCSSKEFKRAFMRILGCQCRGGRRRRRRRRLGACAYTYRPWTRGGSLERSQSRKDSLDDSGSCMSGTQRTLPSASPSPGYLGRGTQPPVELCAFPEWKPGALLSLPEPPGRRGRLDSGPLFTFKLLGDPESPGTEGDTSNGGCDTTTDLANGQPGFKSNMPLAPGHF
T5 sequence (P23944 whole entry): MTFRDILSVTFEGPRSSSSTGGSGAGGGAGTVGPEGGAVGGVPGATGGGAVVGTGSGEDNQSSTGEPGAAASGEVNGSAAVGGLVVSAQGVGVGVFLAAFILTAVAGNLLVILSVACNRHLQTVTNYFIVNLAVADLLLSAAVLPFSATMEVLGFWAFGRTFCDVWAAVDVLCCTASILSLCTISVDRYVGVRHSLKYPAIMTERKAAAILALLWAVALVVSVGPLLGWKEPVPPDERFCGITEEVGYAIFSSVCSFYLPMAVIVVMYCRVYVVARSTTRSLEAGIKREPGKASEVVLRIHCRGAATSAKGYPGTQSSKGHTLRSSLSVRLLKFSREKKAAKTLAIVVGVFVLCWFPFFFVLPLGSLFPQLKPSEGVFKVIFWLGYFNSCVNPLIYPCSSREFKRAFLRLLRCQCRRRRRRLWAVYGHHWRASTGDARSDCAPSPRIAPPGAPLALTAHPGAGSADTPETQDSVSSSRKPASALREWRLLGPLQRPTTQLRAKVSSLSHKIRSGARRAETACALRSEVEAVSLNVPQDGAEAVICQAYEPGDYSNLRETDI
T5 sequence (P43140 whole entry): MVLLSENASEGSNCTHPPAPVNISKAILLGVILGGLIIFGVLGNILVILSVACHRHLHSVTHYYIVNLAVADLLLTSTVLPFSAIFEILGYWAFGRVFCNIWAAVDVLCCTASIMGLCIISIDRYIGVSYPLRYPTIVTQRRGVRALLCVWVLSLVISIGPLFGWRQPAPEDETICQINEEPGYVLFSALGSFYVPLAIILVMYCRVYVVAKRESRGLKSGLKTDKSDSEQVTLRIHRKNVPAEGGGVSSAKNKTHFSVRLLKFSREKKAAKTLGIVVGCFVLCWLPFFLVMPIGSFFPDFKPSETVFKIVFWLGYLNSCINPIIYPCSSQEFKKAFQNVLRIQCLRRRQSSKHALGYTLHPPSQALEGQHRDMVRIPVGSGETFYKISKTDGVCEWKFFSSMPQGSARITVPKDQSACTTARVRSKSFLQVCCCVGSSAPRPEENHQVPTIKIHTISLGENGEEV
Description: Inhibition of rat alpha1 adrenergic receptor.

Molecules are shown by their SMILES.

What is called inhibition is the percentage by which the read-out fell short of the control. Higher therefore signals strong suppression. For orientation: Ki means a dissociation constant, usually derived from enzyme kinetics or from competition with a known ligand. A higher Ki goes with a looser hold on the target. One may read the IC50 as the concentration that inhibits the measured activity by half. A word on the EC50: it is the concentration at which the effect is half-maximal. The term Emax denotes the greatest response seen or fitted, relative to the assay's reference.

T1 sequence (P50406 whole entry): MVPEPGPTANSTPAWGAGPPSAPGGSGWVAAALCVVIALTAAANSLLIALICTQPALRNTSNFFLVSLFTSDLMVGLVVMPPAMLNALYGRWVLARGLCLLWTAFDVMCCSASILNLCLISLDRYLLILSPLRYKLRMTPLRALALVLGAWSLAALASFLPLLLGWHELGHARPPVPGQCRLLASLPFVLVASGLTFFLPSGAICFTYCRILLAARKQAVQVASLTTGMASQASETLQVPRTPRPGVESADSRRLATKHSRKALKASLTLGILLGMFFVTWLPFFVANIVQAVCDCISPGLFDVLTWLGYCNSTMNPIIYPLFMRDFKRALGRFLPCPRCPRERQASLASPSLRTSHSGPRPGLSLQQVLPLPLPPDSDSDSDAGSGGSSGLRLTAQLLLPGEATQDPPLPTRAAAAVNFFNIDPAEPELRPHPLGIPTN
Sodium-dependent serotonin transporter, sequence (P31645 whole entry): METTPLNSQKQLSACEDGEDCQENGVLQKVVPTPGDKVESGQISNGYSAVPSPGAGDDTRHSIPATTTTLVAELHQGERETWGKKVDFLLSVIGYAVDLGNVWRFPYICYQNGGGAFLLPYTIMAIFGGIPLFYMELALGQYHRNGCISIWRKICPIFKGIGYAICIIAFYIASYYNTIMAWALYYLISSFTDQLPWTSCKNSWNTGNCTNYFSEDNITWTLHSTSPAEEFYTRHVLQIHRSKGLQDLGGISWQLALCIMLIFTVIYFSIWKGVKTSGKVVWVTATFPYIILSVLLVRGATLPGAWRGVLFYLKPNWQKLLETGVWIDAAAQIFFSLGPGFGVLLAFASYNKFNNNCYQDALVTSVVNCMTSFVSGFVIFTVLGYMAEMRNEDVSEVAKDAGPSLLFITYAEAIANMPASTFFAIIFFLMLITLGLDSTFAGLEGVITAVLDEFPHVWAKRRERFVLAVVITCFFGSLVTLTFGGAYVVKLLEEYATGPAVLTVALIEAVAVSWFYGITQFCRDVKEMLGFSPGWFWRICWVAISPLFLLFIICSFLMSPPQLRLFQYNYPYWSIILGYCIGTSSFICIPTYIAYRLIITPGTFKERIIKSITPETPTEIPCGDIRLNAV

Compound `CC1=CC(C)(C)c2ccc(NS(=O)(=O)c3c(Cl)nc4sccn34)cc21` displayed an inhibition in assay [1] of 75%. Further, in [2], the inhibitory constant (Ki) was determined as 80 nM. The Imax in assay [3] was found to be 92%. For the same compound, the IC50 in assay [4] is 2400 nM; in assay [5], greater than 10000 nM; in assay [6] it was greater than 10000 nM; in assay [7], greater than 10000 nM; in [8], greater than 10000 nM.
In turn, `CN(C)Cc1cn(S(=O)(=O)c2ccccc2)c2ccccc12` displayed a Ki in [9] of 3 nM. This compound had a half-maximal inhibitory concentration (IC50) in assay [10] of 880 nM.
Regarding `Cc1c(S(=O)(=O)Nc2ccc3c(c2)C([C@H]2CCN(C)C2)=CC3)sc2ccc(Cl)cc12`, the inhibition in assay [1] was determined as 57%.
`Cc1cn(S(=O)(=O)c2ccc(N)cc2)c2ccccc12` gave an IC50 in [10] of 320 nM.
Compound `CC1=C(C2CCCN(C)C2)c2cc(NS(=O)(=O)c3c(Cl)nc4sccn34)ccc2C1` (stereo unspecified) came in with an inhibition in assay [1] of 86%. In assay [2], this compound gave a Ki of 18 nM. Also, the Imax in assay [3] stood at 28%. Also, the IC50 was 1210 nM in [5] and greater than 10000 nM in assay [6].
As to `CC1=C(C2CCCN(C)C2)c2cc(NS(=O)(=O)c3sc4ccc(Cl)cc4c3C)ccc2C1` (stereo unspecified), the inhibition in assay [1] was 22%.
In assay [9], `O=S(=O)(Nc1ccc2[nH]cc(C[C@H]3CCCN3)c2c1)c1ccc(C(F)(F)F)cc1` registered a Ki of 0.4 nM. Besides, a half-maximal effect in [11] (EC50) was put at 4.5 nM.
In [9], `O=S(=O)(Nc1ccc2[nH]cc(C[C@@H]3CCCN3)c2c1)c1ccc(C(F)(F)F)cc1` came in with an inhibitory constant (Ki) of 10 nM. The compound further displayed a half-inhibitory concentration (IC50) in assay [10] of 21.6 nM.
`COc1cc2c(cc1NS(=O)(=O)c1c(Cl)nc3sccn13)C(C)=C(C)C2` came in with an inhibition in assay [1] of 84%. In [2], this compound returned an inhibition constant (Ki) of 64 nM. Also, in assay [3], the Imax came to 10%. In [12], the maximal effect (Emax) was 49%. For the same compound, the IC50 in assay [13] is greater than 10000 nM; in assay [5], greater than 1000 nM; in assay [6] it was greater than 10000 nM; in assay [7], greater than 1000 nM; in [8], greater than 10000 nM.

The values above are taken from ChEMBL document CHEMBL1152611, “Indene-based frameworks targeting the 5-HT6 serotonin receptor: ring constraint in indenylsulfonamides using cyclic amines and structurally abbreviated counterparts” (Bioorg Med Chem, 2009).
